{"source": "ChEMBL document CHEMBL1133501", "about": "“Conformationally constrained anesthetic steroids that modulate GABA(A) receptors” (J Med Chem, 2000)", "key": {"[1]": {"test_system": "Mus musculus", "assay": "Hypnotic dose required to cause a loss of righting reflex for a minimum period of 30 s in 50 percent of treated mice after intravenous administration.", "assay_type": "functional", "how_it_was_run": "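Mice given steroid intravenously. The endpoint was loss of righting reflex lasting at least 30 s. The dose producing this in 50% of treated mice (HD50) was derived by probit analysis and expressed in µmol·kg-1.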"}, "[2]": {"molecular_target": "GABA-A receptor; anion channel", "assay": "Inhibition of binding of tert-butyl bicyclophosphorothionate ([35 S]TBPS) at Gamma-aminobutyric acid A receptor from rat whole brain membranes", "assay_type": "cell membranes, Membrane"}}}
{"smiles": "C[C@]12CC[C@@H](O)C[C@H]1CC[C@@H]1[C@@H]2CC[C@@]2(C)[C@H]1C[C@@H]1O[C@@H]12", "values": [{"measurement": "HD50", "setting": "[1]", "value": 38, "unit": "µM/kg"}, {"measurement": "IC50", "setting": "[2]", "value": 159, "unit": "nM"}]}
{"smiles": "C[C@]12CC[C@H]3[C@@H](CC[C@H]4CC(O)CC[C@@]43C)[C@@H]1CC(=O)C2", "note": "(stereo not given in full)", "values": [{"measurement": "HD50", "setting": "[1]", "value": 134.7, "unit": "µM/kg"}]}
{"smiles": "C[C@]12CC[C@@H](O)C[C@@H]1CC[C@@H]1[C@@H]2CC[C@]2(C)[C@@H](C(=O)CO)CC[C@@H]12", "values": [{"measurement": "HD50", "setting": "[1]", "value": 18.5, "unit": "µM/kg"}, {"measurement": "IC50", "setting": "[2]", "value": 192, "unit": "nM"}]}
{"smiles": "C[C@]12CC[C@@H](O)C[C@@H]1CC[C@@H]1[C@@H]2CC[C@]2(C)[C@@H]3O[C@@H]3C[C@@H]12", "values": [{"measurement": "HD50", "setting": "[1]", "value": 68.4, "unit": "µM/kg"}, {"measurement": "IC50", "setting": "[2]", "value": 5350, "unit": "nM"}]}
{"smiles": "C[C@]12CC[C@@H](O)C[C@@H]1CC[C@@H]1[C@@H]2CC[C@@]2(C)[C@H](C#N)CC[C@@H]12", "values": [{"measurement": "HD50", "setting": "[1]", "value": 114.9, "unit": "µM/kg"}, {"measurement": "IC50", "setting": "[2]", "value": 1240, "unit": "nM"}]}
{"smiles": "CC(=O)[C@H]1CC[C@H]2[C@@H]3CC[C@H]4C[C@H](O)CC[C@]4(C)[C@H]3C(=O)C[C@]12C", "note": "[ALFAXALONE]", "values": [{"measurement": "HD50", "setting": "[1]", "value": 6.3, "unit": "µM/kg"}]}
{"smiles": "C[C@]12CC[C@@H](O)C[C@@H]1CC[C@@H]1[C@@H]2CC[C@@]2(C)[C@H]1C[C@@H]1CO[C@@H]12", "values": [{"measurement": "HD50", "setting": "[1]", "value": 146.9, "unit": "µM/kg"}, {"measurement": "IC50", "setting": "[2]", "value": 2530, "unit": "nM"}]}
{"smiles": "C[C@]12CC[C@@H](O)C[C@@H]1CC[C@@H]1[C@@H]2CC[C@@]2(C)[C@H]1CC[C@@]21CCO1", "values": [{"measurement": "HD50", "setting": "[1]", "value": 62.8, "unit": "µM/kg"}, {"measurement": "IC50", "setting": "[2]", "value": 232, "unit": "nM"}]}
{"smiles": "C[C@]12CC[C@@H](O)C[C@@H]1CC[C@@H]1[C@@H]2CC[C@]2(C)[C@@H](O)CC[C@@H]12", "note": "[ANDROSTANDIOL]", "values": [{"measurement": "HD50", "setting": "[1]", "value": 239.4, "unit": "µM/kg"}, {"measurement": "IC50", "setting": "[2]", "value": 1870, "unit": "nM"}]}
{"smiles": "C[C@]12CC[C@@H](O)C[C@@H]1CC[C@@H]1[C@@H]2CC[C@]2(C)C(=O)CC[C@@H]12", "note": "[ANDROSTERONE]", "values": [{"measurement": "HD50", "setting": "[1]", "value": 68.9, "unit": "µM/kg"}, {"measurement": "IC50", "setting": "[2]", "value": 1370, "unit": "nM"}]}
{"smiles": "C[C@]12CC[C@@H](O)C[C@@H]1CC[C@@H]1[C@@H]2CC[C@@]2(C)[C@H]1CC[C@@]21CO1", "values": [{"measurement": "HD50", "setting": "[1]", "value": 19.8, "unit": "µM/kg"}, {"measurement": "IC50", "setting": "[2]", "value": 55, "unit": "nM"}]}
{"smiles": "CO[C@H]1CC[C@H]2[C@@H]3CC[C@H]4C[C@H](O)CC[C@]4(C)[C@H]3CC[C@]12C", "values": [{"measurement": "HD50", "setting": "[1]", "value": 23.1, "unit": "µM/kg"}, {"measurement": "IC50", "setting": "[2]", "value": 210, "unit": "nM"}]}
{"smiles": "C[C@]12CC[C@@H](O)C[C@@H]1CC[C@@H]1[C@@H]2CC[C@@]2(C)[C@H]1C[C@@H]1O[C@@H]12", "values": [{"measurement": "HD50", "setting": "[1]", "value": 17.3, "unit": "µM/kg"}, {"measurement": "IC50", "setting": "[2]", "value": 255, "unit": "nM"}]}
{"smiles": "CC(=O)[C@H]1CC[C@H]2[C@@H]3CC[C@H]4C[C@H](O)CC[C@]4(C)[C@H]3CC[C@]12C", "note": "[BREXANOLONE]", "values": [{"measurement": "HD50", "setting": "[1]", "value": 10, "unit": "µM/kg"}, {"measurement": "IC50", "setting": "[2]", "value": 155, "unit": "nM"}]}
{"smiles": "CC(=O)[C@H]1CC[C@H]2[C@@H]3CC[C@@H]4C[C@H](O)CC[C@]4(C)[C@H]3CC[C@]12C", "note": "[ELTANOLONE]", "values": [{"measurement": "HD50", "setting": "[1]", "value": 9.5, "unit": "µM/kg"}, {"measurement": "IC50", "setting": "[2]", "value": 145, "unit": "nM"}]}
{"smiles": "C[C@]12CC[C@@H](O)C[C@H]1CC[C@@H]1[C@@H]2CC[C@@]2(C)[C@H]1CC[C@@]21CO1", "values": [{"measurement": "HD50", "setting": "[1]", "value": 22.6, "unit": "µM/kg"}, {"measurement": "IC50", "setting": "[2]", "value": 221, "unit": "nM"}]}
